# Measurements published in ChEMBL document CHEMBL4673206, “Truncated Latrunculins as Actin Inhibitors Targeting Plasmodium falciparum Motility and Host Cell Invasion” (J Med Chem, 2016).
# Key:
# [1] = tested on: G-actin polymerization; assay: Inhibition of KMEI-induced pyrene-labelled G-actin polymerization (unknown origin) at 100 uM preincubated for 1 min followed by KMEI addition and measured at 15 secs interval for 90 mins by spectrofluorimetric analysis relative to control; conditions: human, time 91 min
# How it was run: (§1)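 Converted to Mg2+ form with EGTA/MgCl2 for 2 min at room temperature; final actin 2.5 µM. Compound in DMSO added for 1 min, then polymerisation started with KMEI (50 mM KCl, 10 mM imidazole pH 7, 1 mM MgCl2, 1 mM EGTA). Fluorescence ex 365/em 407 nm read every 15 s for 90 min; triplicate.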
# [2] = tested on: G-actin polymerization; assay: Inhibition of KMEI-induced pyrene-labelled G-actin polymerization (unknown origin) at 10 uM preincubated for 1 min followed by KMEI addition and measured at 15 secs interval for 90 mins by spectrofluorimetric analysis relative to control; conditions: human, time 91 min; how it was run: as §1
# [3] = Inhibition of actin polymerisation in trophozoite-stage of plasmodium falciparum infected in human erythrocytes assessed as parasite growth inhibition measured after 72 hrs by SYBR dye based FACSort flow cytometry analysis; format: cell-based
# How it was run: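 Mature pigmented trophozoites at 0.1% parasitemia, 2% hematocrit, exposed to compound over two invasion cycles for 72 h at 37°C. Fixed with 0.25% glutaraldehyde for 1 h at room temperature, washed, stained with SYBR green, and counted by flow cytometry. Triplicate wells.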
# [4] = Inhibition of actin polymerisation in Toxoplasma gondii RH infected in human HFF cells assessed as reduction in invasion incubated for 20 mins prior to infection in HFF cells followed by 1 hr incubation under 5% CO2 and subsequent incubation for 72 hrs in DMEM medium 5% CO2 by crystal violet staining based analysis
# [5] = Selectivity index, ratio of CC50 for cytotoxicity against human HepG2 cells to EC50 for inhibition of actin polymerisation in trophozoite-stage of plasmodium falciparum; format: toxicity, cell-based; conditions: read-out: Ratio CC50/EC50
# [6] = Selectivity index, ratio of CC50 for cytotoxicity against human HEK293 cells to EC50 for inhibition of actin polymerisation in trophozoite-stage of plasmodium falciparum; format: toxicity, cell-based; conditions: read-out: Ratio CC50/EC50
# [7] = tested on: HepG2; assay: Cytotoxicity against human HepG2 cells assessed as reduction in cell viability incubated for 24 hrs by resazurin staining based assay; conditions: hepg2, 24 h
# How it was run: (§2)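 HEK293 and HepG2 seeded at 3000 and 5000 cells/well in DMEM with 10% FBS and left to attach 24 h (37°C, 5% CO2). Compounds added as a 1:3 serial dilution from 100 µM top concentration (0.5% DMSO final, 5% FBS final) for 24 h. Resazurin 10 µM added, 3 h, fluorescence at 560/590. Viability normalised to untreated and 100 µM tamoxifen wells; triplicate wells.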
# [8] = tested on: HEK293; assay: Cytotoxicity against HEK293 cells assessed as reduction in cell viability incubated for 24 hrs by resazurin staining based assay; conditions: human, hek293, 24 h; how it was run: as §2
structure (smiles),measurement,setting,value
COc1ccc(CN2C(=O)SC[C@H]2C2(OC)CC(OC(=O)c3ccccc3-c3cccs3)CCO2)cc1 (mixture of isomers),"inhibition at 1.5 h, 100 µM",[1],< 10%
same,"inhibition at 1.5 h, 10 µM",[2],< 10%
same,EC50,[3],7 µM
same,EC50,[4],19 µM
COc1ccc(CN2C(=O)SC[C@H]2C2(OC)CC(OC(=O)c3cc(C)ccc3-c3cccs3)CCO2)cc1 (mixture of isomers),EC50,[3],10 µM
COc1ccc(CN2C(=O)SC[C@H]2C2(OC)CC(OC(=O)c3ccc(I)cc3)CCO2)cc1 (mixture of isomers),EC50,[3],49 µM
COc1ccc(CN2C(=O)SC[C@H]2C2(OC)CC(OC(=O)c3ccc(C)cc3-c3cccs3)CCO2)cc1 (mixture of isomers),EC50,[3],15 µM
COc1ccc(CN2C(=O)SC[C@H]2C2(OC)CC(OC(=O)c3cccc(-c4cccs4)c3)CCO2)cc1 (mixture of isomers),EC50,[3],18 µM
COc1ccc(CN2C(=O)SC[C@H]2C2(OC)CC(O)CCO2)cc1 (stereo not given in full),EC50,[3],> 100 µM
C/C1=C/C(=O)O[C@@H]2C[C@@H](CC[C@H](C)/C=C\CC1)O[C@@](O)([C@@H]1CSC(=O)N1)C2 [LATRUNCULIN B],"inhibition at 1.5 h, 100 µM",[1],100%
same,"inhibition at 1.5 h, 10 µM",[2],100%
same,EC50,[3],44 µM
CCC/C=C/c1ccccc1C(=O)OC1CCOC(OC)([C@@H]2CSC(=O)N2Cc2ccc(OC)cc2)C1 (mixture of isomers),EC50,[3],49 µM
COc1ccc(CN2C(=O)SC[C@H]2C2(OC)CC(OC(=O)c3ccccc3-c3cccc4ccccc34)CCO2)cc1 (mixture of isomers),selectivity ratio,[5],15
same,selectivity ratio,[6],17
same,CC50,[7],90 µM
same,CC50,[8],99 µM
same,"inhibition at 1.5 h, 100 µM",[1],< 10%
same,"inhibition at 1.5 h, 10 µM",[2],< 10%
same,EC50,[3],7 µM
same,EC50,[4],16 µM
COc1ccc(CN2C(=O)SC[C@H]2C2(OC)CC(OC(=O)c3ccc(-c4cccs4)cc3)CCO2)cc1 (mixture of isomers),EC50,[3],24 µM
COc1ccc(CN2C(=O)SC[C@H]2C2(OC)CC(OC(=O)c3ccccc3)CCO2)cc1 (mixture of isomers),EC50,[3],31 µM
COc1ccc(CN2C(=O)SC[C@H]2C2(OC)CC(OC(=O)c3ccccc3I)CCO2)cc1 (mixture of isomers),"inhibition at 1.5 h, 100 µM",[1],< 10%
same,"inhibition at 1.5 h, 10 µM",[2],< 10%
same,EC50,[3],17 µM
CCCCC(=O)OC1CCOC(OC)([C@@H]2CSC(=O)N2Cc2ccc(OC)cc2)C1 (mixture of isomers),selectivity ratio,[5],1
same,selectivity ratio,[6],1
same,CC50,[7],111 µM
same,CC50,[8],103 µM
same,EC50,[3],66 µM
same,EC50,[4],> 100 µM
COc1ccc(CN2C(=O)SC[C@H]2C2(OC)CC(OC(=O)c3ccc(C)cc3-c3ccccc3)CCO2)cc1 (mixture of isomers),EC50,[3],13 µM
COc1ccc(CN2C(=O)SC[C@H]2C2(OC)CC(OC(=O)c3ccccc3C3=CCCCC3)CCO2)cc1 (mixture of isomers),selectivity ratio,[5],15
same,selectivity ratio,[6],14
same,CC50,[7],123 µM
same,CC50,[8],109 µM
same,"inhibition at 1.5 h, 100 µM",[1],< 10%
same,"inhibition at 1.5 h, 10 µM",[2],< 10%
same,EC50,[3],7 µM
same,EC50,[4],16 µM
COc1ccc(CN2C(=O)SC[C@H]2C2(OC)CC(OC(=O)c3ccco3)CCO2)cc1 (mixture of isomers),EC50,[3],62 µM
COc1ccc(CN2C(=O)SC[C@H]2C2(OC)CC(OC(=O)c3cccc(I)c3)CCO2)cc1 (mixture of isomers),EC50,[3],49 µM
COc1ccc(CN2C(=O)SC[C@H]2C2(OC)CC(OC(=O)C3CCCC3)CCO2)cc1 (mixture of isomers),EC50,[3],66 µM
same,EC50,[4],> 100 µM
